Assay results published in ChEMBL document CHEMBL3621064, “Fungal metabolite ophiobolin A as a promising anti-glioma agent: In vivo evaluation, structure-activity relationship and unique pyrrolylation of primary amines” (Bioorg Med Chem Lett, 2015).
Activity calls are given as the source filed them. The rule behind the calls is not given here.

Columns and labels:
A549 = experiment: Antiproliferative activity against human A549 cells by MTT assay; type: functional
Procedure, shortened: (§1)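 Cell lines grown in RPMI with 10% heat-inactivated fetal calf serum, 4 mM glutamine, gentamicin, penicillin and streptomycin. Growth inhibition by colorimetric MTT assay across a five-line panel: U373 GBM, A549 NSCLC and SKMEL-28 melanoma (apoptosis-resistant), plus Hs683 oligodendroglioma and MCF-7 breast (apoptosis-sensitive).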

MCF7 = experiment: Antiproliferative activity against human MCF7 cells by MTT assay; type: functional; procedure, shortened: as §1
[1] = Antiproliferative activity against human Hs683 cells by MTT assay; type: functional; details: Hs 683; procedure, shortened: as §1
[2] = Antiproliferative activity against human U373 cells by MTT assay; type: functional, U-373MG ATCC; details: U373 MG; procedure, shortened: as §1
SK-MEL-28 = experiment: Antiproliferative activity against human SK-MEL-28 cells by MTT assay; type: functional; procedure, shortened: as §1
[3] = Growth inhibition of human NCI60 cells; type: functional
U-251 [4] = experiment: Antitumor activity against luciferase expressing human U251 cells xenografted in mouse assessed as increase in mouse survival at 10 mg/kg, ip dosed as 3 doses per week for 21 days; type: functional, organism-based
Procedure, shortened: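 Orthotopic mouse GBM model inoculated with 1×10^6 U251-LUC cells; 10 mg/kg IP 3x per week for 21 days, 0.9% saline vehicle control; mice without signs of GBM sacrificed on day 100 after inoculation and counted as long-term survivors; survival monitored.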

U-251 [5] = experiment: Antitumor activity against luciferase expressing human U251 cells xenografted in mouse assessed as inhibition of tumor growth at 10 mg/kg, ip dosed as 3 doses per week for 21 days; type: functional, organism-based
Procedure, shortened: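 Orthotopic U251-luciferase human GBM tumors in mice; 10 mg/kg IP 3x weekly for 21 days versus 0.9% saline vehicle; relative tumor growth followed by temporal bioluminescence imaging.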

Brain = experiment: Drug level in brain tumor of luciferase expressing human U251 cells xenografted mouse dosed intravenously and measured after 15 mins; type: ADME, organism-based, U-251; details: in vivo, iv, 0.25 h
Procedure, shortened: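 Single intravenous injection into lateral tail vein of a mouse bearing a brain tumor; brain tumor extract taken 15 min post administration and analysed for intact compound.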

GI50 (A549) [µM] | GI50 (MCF7) [µM] | GI50 (SK-MEL-28) [µM] | SMILES | GI50 [1] [µM] | GI50 [2] [µM] | GI50 [3] [µM] | Activity (U-251 [4]) | TGI (U-251 [5]) | Drug uptake (Brain)
59 | 43 | 86 | COC(=O)/C=C/C1=C/C[C@@H]2[C@](C)(CC[C@@]23O[C@@H](C=C(C)C)C[C@@H]3C)C[C@H]2[C@@H]1C(=O)C[C@@]2(C)O | 59 | 86 | – | – | – | –
0.3 | 0.2 | 0.1 | CCOC1O[C@@]2(OCC)C[C@@](C)(O)[C@H]3C[C@@]4(C)CC[C@@]5(O[C@@H](C=C(C)C)C[C@@H]5C)[C@@H]4C/C=C/1[C@H]32 (mixture of isomers) | 0.2 | 0.4 | – | – | – | –
26 | 14 | 24 | CC(C)=C[C@H]1C[C@H](C)[C@]2(CC[C@]3(C)C[C@H]4c5c(cn(CCCCCCn6cc7c8c6C[C@@](C)(O)[C@H]8C[C@@]6(C)CC[C@@]8(O[C@@H](C=C(C)C)C[C@@H]8C)[C@@H]6/C=C\7)c5C[C@@]4(C)O)/C=C\[C@H]32)O1 | 25 | 30 | – | – | – | –
3 | 4 | 3 | CC(=O)N[C@@H](CCCC/N=C/C1=C/C[C@@H]2[C@](C)(CC[C@@]23O[C@@H](C=C(C)C)C[C@@H]3C)C[C@H]2[C@@H]1C(=O)C[C@@]2(C)O)C(=O)O | 3 | 4 | – | – | – | –
35 | 23 | 33 | CC(C)=C[C@H]1C[C@H](C)[C@]2(CC[C@]3(C)C[C@H]4c5c(cn(CCc6ccc(O)cc6)c5C[C@@]4(C)O)/C=C\[C@H]32)O1 | 33 | 54 | – | – | – | –
15 | 12 | 23 | C#CCCCOC(=O)/C=C/C1=C/C[C@@H]2[C@](C)(CC[C@@]23O[C@@H](C=C(C)C)C[C@@H]3C)C[C@H]2[C@@H]1C(=O)C[C@@]2(C)O | 12 | 20 | – | – | – | –
6 | 13 | 6 | CC(=O)O[C@]1(C)Cc2occ3c2[C@@H]1C[C@@]1(C)CC[C@@]2(O[C@@H](C=C(C)C)C[C@@H]2C)[C@@H]1/C=C\3 | 11 | 8 | – | – | – | –
0.9 | 1.2 | 0.6 | CCOC(C)(C)[C@@H](Br)[C@H]1C[C@H](C)[C@]2(CC[C@]3(C)C[C@H]4[C@H](C(=O)C[C@@]4(C)O)/C(C=O)=C\C[C@H]32)O1 | 0.9 | 1.2 | – | – | – | –
27 | 26 | 28 | CC(C)=C[C@H]1C[C@H](C)[C@]2(CC[C@]3(C)C[C@H]4[C@H](C(=O)C[C@@]4(C)O)C(/C=C/C#N)=C\C[C@H]32)O1 | 22 | 27 | – | – | – | –
1 | 1.4 | 0.6 | C#CCCCCOC(C)(C)[C@@H](Br)[C@H]1C[C@H](C)[C@]2(CC[C@]3(C)C[C@H]4[C@H](C(=O)C[C@@]4(C)O)/C(C=O)=C\C[C@H]32)O1 | 0.8 | 2.2 | – | – | – | –
0.3 | 0.4 | 0.3 | CO[C@H]1O[C@@]2(OC)C[C@@](C)(O)[C@H]3C[C@@]4(C)CC[C@@]5(O[C@@H](C=C(C)C)C[C@@H]5C)[C@@H]4C/C=C/1[C@H]32 | 0.4 | 0.4 | – | – | – | –
> 100 | > 100 | > 100 | CC(=O)N[C@@H](CCCCn1cc2c3c1C[C@@](C)(O)[C@H]3C[C@@]1(C)CC[C@@]3(O[C@@H](C=C(C)C)C[C@@H]3C)[C@@H]1/C=C\2)C(=O)O | > 100 | > 100 | – | – | – | –
1.2 | 1.2 | 1 | C[C@H]1C[C@H]([C@H](Br)C(C)(C)OCc2cn(Cc3ccccc3)nn2)O[C@@]12CC[C@]1(C)C[C@H]3[C@H](C(=O)C[C@@]3(C)O)/C(C=O)=C\C[C@H]12 | 0.8 | 3.4 | – | – | – | –
34 | 27 | 29 | CC(C)=C[C@H]1C[C@H](C)[C@]2(CC[C@]3(C)C[C@H]4c5c(cnnc5C[C@@]4(C)O)CC[C@H]32)O1 | 29 | 30 | – | – | – | –
0.3 | 0.2 | 0.2 | CCCO[C@H]1O[C@@]2(OCCC)C[C@@](C)(O)[C@H]3C[C@@]4(C)CC[C@@]5(O[C@@H](C=C(C)C)C[C@@H]5C)[C@@H]4C/C=C/1[C@H]32 | 0.2 | 0.4 | – | – | – | –
0.6 | 0.6 | 0.4 | C[C@H]1C[C@H](C2OC2(C)C)O[C@@]12CC[C@]1(C)C[C@H]3[C@H](C(=O)C[C@@]3(C)O)/C(C=O)=C\C[C@H]12 (mixture of isomers) | 0.4 | 0.6 | – | – | – | –
0.8 | 0.8 | 0.6 | C#CCOC(C)(C)[C@@H](Br)[C@H]1C[C@H](C)[C@]2(CC[C@]3(C)C[C@H]4[C@H](C(=O)C[C@@]4(C)O)/C(C=O)=C\C[C@H]32)O1 | 0.6 | 1.4 | – | – | – | –
51 | 40 | 58 | CC(C)=C[C@H]1C[C@H](C)[C@]2(CC[C@]3(C)C[C@H]4c5c(cn(Cc6ccccc6)c5C[C@@]4(C)O)/C=C\[C@H]32)O1 | 46 | 69 | – | – | – | –

SMILES | GI50 (A549) [µM] | GI50 (MCF7) [µM] | GI50 (SK-MEL-28) [µM] | GI50 [1] [µM] | GI50 [2] [µM] | GI50 [3] [µM] | Activity (U-251 [4]) | TGI (U-251 [5]) | Drug uptake (Brain)
CC(C)=C[C@H]1C[C@H](C)[C@]2(CC[C@]3(C)C[C@@H]4C(C)=CC(=O)[C@H]4/C(C=O)=C\C[C@H]32)O1 [3-ANHYDRO-6-EPI-OPHIOBOLIN A] | 9 | 10 | 8 | 8 | 18 | – | – | – | –
CC(C)=C[C@H]1C[C@H](C)[C@]2(CC[C@]3(C)C[C@H]4[C@H](C(=O)C[C@@]4(C)O)/C(C=O)=C\C[C@H]32)O1 [OPHIOBOLIN A] | 0.1 | 0.06 | 0.05 | 0.02 | 0.06 | 0.07 | Active | Active | Active
